Measurements from different studies.
Target: Serine/threonine-protein kinase 17A (STK17A, Homo sapiens, UniProt Q9UEE5)

CN1CC(Oc2cnc(C#N)cc2-c2ccn3nc(NC(=O)C4CC4)cc3c2)C1 — inhibition (enzyme activity, inhibitor; 1 µM): 10%
CC(=O)C1=C(C)N(c2cccc(C(F)(F)F)c2)C(=O)N[C@@H]1c1ccc(C#N)nc1 — remaining binding (cell-free assay, competition with immobilised ligand; 1 µM): 93.7%
O=C1Nc2ccc(Cl)cc2C1=Cc1cc(Cl)c(O)c(Cl)c1 — remaining signal (cell-free assay; 0.5 µM): 78.9%
CC(C)c1ccc(NC(=O)c2cccs2)c(-c2nc3ccccc3[nH]c2=O)c1 — activity vs control (enzyme activity, inhibitor; 1 µM): 91%
NS(=O)(=O)c1ccc(CNc2nc(Nc3cccc(NC(=O)N4CCCC4)c3)ncc2Br)cc1 — remaining activity (enzyme activity, inhibitor, radiometric; 1 µM): 41%
COc1ccc2cc(OCC3(C(=O)O)CN(C(=O)c4ccc(F)cc4)C3)ccc2c1 — remaining binding (cell-free assay, competition with immobilised ligand; 1 µM): 81%
Cc1ccc(Nc2nccc(N(C)c3ccc4c(C)n(C)nc4c3)n2)cc1S(N)(=O)=O — inhibition (cell-free assay; 0.3 µM): -6%
Cc1c[nH]c2nccc(Oc3c(F)cc(Nc4cc(Cl)nc(N)n4)cc3F)c12 — remaining binding (cell-free assay, competition with immobilised ligand; 0.1 µM): 100%
CC1CCCN1c1nccc(-c2cnn3ncccc23)n1 (stereo not shown) — remaining binding (binding; 1 µM): 84%
CN(C)C(=O)Cn1cc(-c2nc(C3(c4ccc(-c5cnc(N)nc5)cc4)CC3)no2)cn1 — remaining binding (cell-free assay, competition with immobilised ligand; 1 µM): 100%
CNC(=O)c1cc(Oc2ccc(NC(=O)Nc3ccc(Cl)c(C(F)(F)F)c3)cc2)ccn1 — inhibition (cell-free assay; 10 µM): 31%
O=C1NC(=O)c2cc(Nc3ccc(F)cc3)c(Nc3ccc(F)cc3)cc21 — remaining signal (cell-free assay; 0.5 µM): 104%
O=C(NCCCNc1ccnc(Nc2cccc(NC(=O)N3CCCC3)c2)n1)C1CCC1 — remaining activity (enzyme activity, inhibitor, radiometric; 1 µM): 18%
CCN(CC)CCNC(=O)c1c(C)[nH]c(/C=C2\C(=O)Nc3ccc(F)cc32)c1C — remaining signal (cell-free assay; 0.5 µM): 26.7%
O=C(O)[C@H]1[C@H](Cn2nnc3ccccc3c2=O)CC[C@@H]1C(=O)c1ccc(OCCC2CCOCC2)cc1 — remaining binding (cell-free assay, competition with immobilised ligand; 1 µM): 97%
Cc1nn(CC(F)(F)F)cc1Nc1ncc(C2CC2)c(NCCc2c[nH]cn2)n1 — remaining activity (enzyme activity, inhibitor, radiometric; 1 µM): 107%
N#CCCc1ccc2c(c1)-c1[nH]c3ccc([N+](=O)[O-])cc3c1CC(=O)N2 — remaining signal (cell-free assay; 0.5 µM): 46.8%
c1cc(CN2CCOCC2)cc(Nc2ncc(C3CC3)c(NCCc3c[nH]cn3)n2)c1 — remaining activity (enzyme activity, inhibitor, radiometric; 1 µM): 50%
C=CC(=O)Nc1cc(Nc2nccc(Nc3cc(Cl)c(F)cc3C(C)(C)O)n2)c(OC)cc1N1CC[C@@H](N(C)C)C1 — inhibition (enzyme activity, inhibitor; 1 µM): 1%
CN1CCc2cc(Nc3ncc(C4CC4)c(NCCCNC(=O)C4CCC4)n3)ccc2C1 — remaining activity (enzyme activity, inhibitor, radiometric; 1 µM): 3%
CC(=O)c1c(NS(C)(=O)=O)c2cc(-c3ccc(Cl)cc3)c(-c3ccc(Cl)cc3Cl)nc2n(C)c1=O — remaining binding (cell-free assay, competition with immobilised ligand; 1 µM): 88%
NS(=O)(=O)c1ccc(CNc2ccnc(Nc3cccc(NC(=O)N4CCCC4)c3)n2)cc1 — remaining activity (enzyme activity, inhibitor, radiometric; 1 µM): 82%
COc1cc2ncnc(Nc3ccc(F)c(Cl)c3)c2cc1OCCCN1CCOCC1 — remaining signal (cell-free assay; 0.5 µM): 96%
Cc1nn(CC(F)(F)F)cc1Nc1ncc(Br)c(NCCCNC(=O)C2CCC2)n1 — remaining activity (enzyme activity, inhibitor, radiometric; 1 µM): 5%
CCCOc1ccc([C@H]2[C@H](C(=O)O)[C@@H](c3ccc4c(c3)OCO4)CN2CC(=O)Nc2c(CC)cccc2CC)cc1 — remaining binding (cell-free assay, competition with immobilised ligand; 1 µM): 92%
